Experimental findings from ChEMBL document CHEMBL1138335, “New N-arachidonoylserotonin analogues with potential "dual" mechanism of action against pain” (J Med Chem, 2007) are described below.

Active and inactive are the calls of the source. No cut-off for these calls is given here.

The target of assay [1] is Transient receptor potential cation channel subfamily V member 1 (Homo sapiens, UniProt Q8NER1). The assay can be described thus: Antagonist activity at human recombinant TRPV1 receptor expressed in HEK293 cells assessed as inhibition of capsaicin-induced intracellular calcium elevation. The format is functional, cell-based. An outline of the steps: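 Stably transfected HEK293 cells grown in MEM with nonessential amino acids, 10% FCS, 0.2 mM glutamine, 37 °C. Plated on poly-L-lysine a day before. Loaded 2 h at 25 °C with 4 µM Fluo-3 AM, washed, trypsinized, resuspended in Tyrode pH 7.4.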
Transient receptor potential cation channel subfamily V member 1, sequence (Q8NER1 whole entry): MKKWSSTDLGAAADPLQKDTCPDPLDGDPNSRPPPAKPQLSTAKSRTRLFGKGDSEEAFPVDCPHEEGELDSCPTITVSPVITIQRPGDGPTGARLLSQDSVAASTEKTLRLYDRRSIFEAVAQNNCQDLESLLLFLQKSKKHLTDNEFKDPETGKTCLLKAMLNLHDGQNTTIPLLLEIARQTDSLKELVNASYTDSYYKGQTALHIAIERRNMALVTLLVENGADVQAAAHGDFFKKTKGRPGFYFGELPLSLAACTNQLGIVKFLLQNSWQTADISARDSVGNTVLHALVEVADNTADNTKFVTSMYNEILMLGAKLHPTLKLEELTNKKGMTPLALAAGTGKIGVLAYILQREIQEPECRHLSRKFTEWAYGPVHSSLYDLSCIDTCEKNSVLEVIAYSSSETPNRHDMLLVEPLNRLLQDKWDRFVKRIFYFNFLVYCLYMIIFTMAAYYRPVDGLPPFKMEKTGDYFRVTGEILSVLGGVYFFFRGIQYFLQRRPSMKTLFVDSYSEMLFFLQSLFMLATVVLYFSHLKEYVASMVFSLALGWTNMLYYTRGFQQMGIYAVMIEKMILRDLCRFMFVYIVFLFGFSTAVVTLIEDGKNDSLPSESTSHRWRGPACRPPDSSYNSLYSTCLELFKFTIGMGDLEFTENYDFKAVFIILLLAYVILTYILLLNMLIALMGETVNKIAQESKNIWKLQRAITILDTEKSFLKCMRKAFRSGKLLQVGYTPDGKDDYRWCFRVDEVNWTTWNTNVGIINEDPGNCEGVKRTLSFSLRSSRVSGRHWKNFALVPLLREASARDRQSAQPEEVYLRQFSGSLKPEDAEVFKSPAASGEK

Assay [2] addresses T1, Fatty-acid amide hydrolase 1 (Rattus norvegicus, UniProt P97612).
T1 sequence (P97612 whole entry): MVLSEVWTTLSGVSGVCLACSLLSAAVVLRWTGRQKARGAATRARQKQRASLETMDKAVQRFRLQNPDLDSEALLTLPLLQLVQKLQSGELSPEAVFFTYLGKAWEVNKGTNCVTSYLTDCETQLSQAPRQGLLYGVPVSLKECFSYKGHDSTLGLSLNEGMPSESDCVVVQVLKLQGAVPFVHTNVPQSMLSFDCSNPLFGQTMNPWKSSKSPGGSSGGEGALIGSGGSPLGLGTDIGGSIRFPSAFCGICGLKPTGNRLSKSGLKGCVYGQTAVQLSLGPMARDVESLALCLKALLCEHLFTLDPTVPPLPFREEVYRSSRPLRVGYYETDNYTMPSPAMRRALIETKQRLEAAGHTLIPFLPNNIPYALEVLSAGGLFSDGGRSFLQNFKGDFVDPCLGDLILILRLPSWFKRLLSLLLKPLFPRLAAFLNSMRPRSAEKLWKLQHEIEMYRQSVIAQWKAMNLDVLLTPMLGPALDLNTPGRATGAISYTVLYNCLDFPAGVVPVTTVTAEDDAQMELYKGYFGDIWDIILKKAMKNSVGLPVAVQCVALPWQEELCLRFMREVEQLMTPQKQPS
Kind of assay: Inhibition of rat brain FAAH assessed by measuring [14C]anandamide hydrolysis after 30 mins.

For a further assay, the system named is RBL-2H3. Kind of assay: Inhibition of anandamide uptake in RBL-2H3 cells upto 25 uM after 5 mins by anandamide membrane transport assay. The assay is classed as functional, cell-based. The following applies: Rattus norvegicus.
Another assay has as its system Mus musculus. The assay can be described thus: Antinociceptive activity in ip dosed mouse assessed as inhibition of formalin-induced hyperalgesia. The format is functional, organism-based. An outline of the steps: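 Mice given compound ip 15 min before 1.25% formalin into the dorsal hind paw (n = 8–10 per group). Doses were 0.3–5 or 1–10 mg/kg. Some groups also got AM251 or AM630 (3 mg/kg ip) or I-RTX (0.1–0.2 mg/kg ip) 5 min earlier. Lifting, licking, flinching and similar behaviour timed every 5 min for 60 min. IC50 estimated at 40 min post-formalin.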

The target in assay [3] is T2, Fatty-acid amide hydrolase 1 (Rattus norvegicus) (UniProt P97612).
T2 sequence (whole entry): T1 sequence (P97612 whole entry)
Conditions: at 50 µM.

On to `CCCCC/C=C\C/C=C\C/C=C\CCCCC(=O)NCCc1c[nH]c2ccc(O)cc12`, for which the IC50 in assay [1] was 0.95 µM; in assay [2], 10 µM.

In the case of `CCCCCc1cccc(CC(=O)NCCc2c[nH]c3ccc(O)cc23)c1`, the IC50 in assay [1] was 0.24 µM; in assay [2], greater than 50 µM.

Turning to `CCCCC/C=C\C/C=C\C/C=C\CCCCCOC(=O)NCCc1c[nH]c2ccc(O)cc12`, the IC50 in assay [1] is greater than 10 µM; in assay [2] it was greater than 50 µM.

With `O=C(NCCc1c[nH]c2ccc(O)cc12)Oc1ccc(Cl)cc1`, the values for the IC50 in assay [1] and in assay [2] were greater than 10 µM and 6.8 µM, respectively.

As for `CCCCCc1cccc(NC(=O)NCCc2c[nH]c3ccc(O)cc23)c1`, the IC50 in assay [1] is 2.63 µM; in assay [2], greater than 50 µM.

On to `CCCCC/C=C\C/C=C\C/C=C\C/C=C\CCCCOC(=O)NCCc1c[nH]c2ccc(O)cc12`, for which the IC50 was 2.82 µM in assay [1] and greater than 50 µM in assay [2].

As to `CCCCCc1cccc(OC(=O)NCCc2c[nH]c3ccc(O)cc23)c1`, the IC50 in assay [1] is 2.4 µM; in assay [2], 3.6 µM. Moreover, in the assay with RBL-2H3, the outcome was inactive.

On to `O=C(NCCc1ccc(-c2ccccc2)cc1)NCCc1c[nH]c2ccc(O)cc12`, for which the IC50 is greater than 10 µM in assay [1] and greater than 50 µM in assay [2].

With `CC/C=C\C/C=C\C/C=C\CCCCCCCC(=O)NCCc1c[nH]c2ccc(O)cc12`, the IC50 in assay [1] is 0.47 µM; in assay [2], 10 µM.

For `CCCCCCCCCCC(=O)NCCc1c[nH]c2ccc(O)cc12`, the IC50 in assay [1] was 0.76 µM; in assay [2], greater than 50 µM.

Take `CC(C)(C)c1ccc(CNC(=O)NCCc2c[nH]c3ccc(O)cc23)cc1`: the results for the IC50 in assay [1] and in assay [2] were 3.8 µM and 50 µM, respectively.

In the case of `O=C(NCCc1ccc(Oc2ccccc2)cc1)NCCc1c[nH]c2ccc(O)cc12`, the figures for the IC50 in assay [1] and in assay [2] were greater than 10 µM and greater than 50 µM, respectively.

Regarding `O=C(NCCc1ccc(Cl)cc1)NCCc1c[nH]c2ccc(O)cc12`, the IC50 in assay [1] is greater than 10 µM; in assay [2] it was greater than 50 µM.

As for `CCCCC/C=C\C/C=C\C/C=C\C/C=C\CCCC(=O)NCCc1c[nH]c2ccc(O)cc12`, the IC50 was 0.27 µM in assay [1], 0.5 mg/kg in the assay on Mus musculus and 8 µM in assay [2].

Take `O=C(NCCc1c[nH]c2ccc(O)cc12)Oc1cccc(C(F)(F)F)c1`: the figures for the IC50 in assay [1] and in assay [2] were greater than 10 µM and 2.2 µM, respectively.

In the case of `O=C(NCCc1c[nH]c2ccc(O)cc12)Oc1ccc(C(F)(F)F)cc1`, the results for the IC50 in assay [1] and in assay [2] were greater than 10 µM and 6.4 µM, respectively.

With `CC(C)(C)c1ccc(OC(=O)NCCc2c[nH]c3ccc(O)cc23)cc1`, the values for the IC50 in assay [1] and in assay [2] were 5.25 µM and greater than 10 µM, respectively.

Regarding `CCCCCCCCCCCC(=O)NCCc1c[nH]c2ccc(O)cc12`, the IC50 is 0.74 µM in assay [1] and greater than 50 µM in assay [2].

On to `CCCCC/C=C\C/C=C\CCCCCCCCOC(=O)NCCc1c[nH]c2ccc(O)cc12`, for which the IC50 in assay [1] was greater than 10 µM; in assay [2] it was greater than 50 µM.

Take `O=C(NCCc1c[nH]c2ccc(O)cc12)Oc1ccc(OCc2ccccc2)cc1`: the results for the IC50 in assay [1] and in assay [2] were greater than 10 µM and 1.17 µM, respectively. Further, the result with RBL-2H3 was inactive.

Turning to `O=C(NCCc1c[nH]c2ccc(O)cc12)Nc1cccc(-c2ccccc2)c1`, the figures for the IC50 in assay [1] and in assay [2] were 0.72 µM and greater than 50 µM, respectively.

Regarding `CCCCCc1cccc(-c2cccc(CCCC(=O)NCCc3c[nH]c4ccc(O)cc34)c2)c1`, the IC50 in assay [1] was greater than 10 µM; in assay [2] it was 50 µM.

`O=C(NCCc1c[nH]c2ccc(O)cc12)Oc1cccc(I)c1`: the IC50 was greater than 10 µM in assay [1] and 1.8 µM in assay [2].

Consider `O=C(NCCc1c[nH]c2ccc(O)cc12)Oc1ccc2ccccc2c1`, for which the figures for the IC50 in assay [1] and in assay [2] were greater than 10 µM and 10 µM, respectively. In the assay on RBL-2H3, the outcome was inactive.

Take `O=C(NCCc1c[nH]c2ccc(O)cc12)Oc1cccc(Cl)c1`: the IC50 is greater than 10 µM in assay [1] and 1.9 µM in assay [2].

As for `CCCCCc1ccc2ccc(CCCC(=O)NCCc3c[nH]c4ccc(O)cc34)cc2c1`, the figures for the IC50 in assay [1] and in assay [2] were greater than 10 µM and 50 µM, respectively.

For the molecule `O=C(CCCCC1CCSS1)NCCc1c[nH]c2ccc(O)cc12` (racemic), the IC50 is greater than 10 µM in assay [1] and greater than 50 µM in assay [2].

For `O=C(CCCCCCCc1ccccc1)NCCc1c[nH]c2ccc(O)cc12`, the IC50 in assay [1] came out at 2.13 µM; in assay [2], 34 µM.

For `O=C(CCCCCCc1ccccc1)NCCc1c[nH]c2ccc(O)cc12`, the IC50 in assay [1] was 9.12 µM; in assay [2], greater than 50 µM.

In the case of `O=C(NCCc1ccccc1)NCCc1c[nH]c2ccc(O)cc12`, the IC50 in assay [1] was greater than 10 µM; in assay [2] it was greater than 50 µM.

For the molecule `CCCCCCCC/C=C\CCCCCCCC(=O)NCCc1c[nH]c2ccc(O)cc12`, the IC50 in assay [1] is 2.57 µM; in assay [2], greater than 50 µM.

Consider `O=C(CCCCCCCCc1ccccc1)NCCc1c[nH]c2ccc(O)cc12`, for which the IC50 in assay [1] came out at 0.68 µM; in assay [2] it was 30 µM.

As to `O=C(Cc1cccc(-c2ccccc2)c1)NCCc1c[nH]c2ccc(O)cc12`, the IC50 in assay [1] was 0.43 µM; in the assay on Mus musculus, 5 mg/kg; in assay [2], greater than 50 µM.

Turning to `CC/C=C\C/C=C\C/C=C\CCCCCCCCOC(=O)NCCc1c[nH]c2ccc(O)cc12`, the IC50 is greater than 10 µM in assay [1] and greater than 50 µM in assay [2].

In assay [3], `C=C(C)[C@]12C[C@@H](C)[C@@]34O[C@](Cc5ccccc5)(O[C@@H]1[C@@H]3C=C(COC(=O)Cc1cc(I)c(O)c(OC)c1)C[C@]1(O)C(=O)C(C)=C[C@@H]41)O2` displayed an inhibition of less than 10%.

Turning to `O=C(NCCc1c[nH]c2ccc(O)cc12)Oc1ccc(I)cc1`, the IC50 is greater than 10 µM in assay [1] and 5 µM in assay [2].

In the case of `O=C(NCCc1c[nH]c2ccc(O)cc12)Oc1cccc(-c2ccccc2)c1`, the IC50 in assay [1] is greater than 10 µM; in the assay on Mus musculus, 4 mg/kg; in assay [2], 0.5 µM. Also, in the assay on RBL-2H3, the outcome was inactive.

As to `CCCCC/C=C\C/C=C\CCCCCCCC(=O)NCCc1c[nH]c2ccc(O)cc12`, the IC50 in assay [1] amounted to 1.82 µM; in assay [2] it was 30 µM.

For `CC(C)(C)c1cccc(OC(=O)NCCc2c[nH]c3ccc(O)cc23)c1`, the IC50 was greater than 10 µM in assay [1] and 3.7 µM in assay [2].
